Source: PubChem BioAssay (several laboratories)
Mdm2 MdmX PPI: disrupts the human Mdm2-MdmX interaction. O15151+Q00987. AID 485346. 330,000 compounds, 3% hits. SaOS-2 split-luciferase Mdm2/MdmX complementation, luminescence. inhibition, % at 8 µM;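 active = inhibition of at least 50% at 8 µM in the primary screen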
Target sequence (O15151 whole entry, looked up): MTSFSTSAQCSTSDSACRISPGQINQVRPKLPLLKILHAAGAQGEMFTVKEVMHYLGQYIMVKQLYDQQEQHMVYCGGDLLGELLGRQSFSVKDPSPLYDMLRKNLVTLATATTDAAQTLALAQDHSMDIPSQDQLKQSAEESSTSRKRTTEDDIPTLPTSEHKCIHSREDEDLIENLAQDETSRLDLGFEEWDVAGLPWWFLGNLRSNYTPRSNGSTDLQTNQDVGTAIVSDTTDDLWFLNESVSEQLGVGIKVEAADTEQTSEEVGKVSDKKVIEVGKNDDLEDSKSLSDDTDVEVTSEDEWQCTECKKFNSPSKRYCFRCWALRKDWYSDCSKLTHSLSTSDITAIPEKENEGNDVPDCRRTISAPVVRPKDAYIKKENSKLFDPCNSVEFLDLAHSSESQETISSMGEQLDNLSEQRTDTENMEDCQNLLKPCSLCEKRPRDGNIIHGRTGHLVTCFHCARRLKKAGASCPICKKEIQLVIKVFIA
Target sequence (Q00987 whole entry, looked up): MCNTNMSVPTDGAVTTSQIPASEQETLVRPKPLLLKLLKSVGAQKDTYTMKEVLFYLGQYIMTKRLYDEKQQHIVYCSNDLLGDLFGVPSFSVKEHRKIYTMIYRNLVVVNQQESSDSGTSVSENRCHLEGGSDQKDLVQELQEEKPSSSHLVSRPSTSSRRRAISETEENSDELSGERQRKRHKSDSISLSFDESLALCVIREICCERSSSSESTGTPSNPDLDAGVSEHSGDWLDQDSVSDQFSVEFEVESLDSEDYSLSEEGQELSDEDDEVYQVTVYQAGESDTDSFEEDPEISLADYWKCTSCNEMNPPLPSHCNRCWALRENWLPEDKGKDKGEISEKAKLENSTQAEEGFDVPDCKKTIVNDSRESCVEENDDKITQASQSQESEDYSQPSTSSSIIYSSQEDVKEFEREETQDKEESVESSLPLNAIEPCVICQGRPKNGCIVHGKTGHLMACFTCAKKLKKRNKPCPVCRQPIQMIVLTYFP
CHOP UPR activ: apoptotic UPR (CHOP) activation; CHO-CHOP luciferase reporter, luminescence; percent of tunicamycin response over DMSO baseline; 330,000 compounds, 0.34% hits; activation, % at 10 µM;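 active = at 10 µM dose, activation of 40% or more, normalized to positive control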
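System: CHO-CHOP luciferase reporter cell line | Buffer or medium: F12 medium containing 10% fetal bovine serum | Doses: One dose, 10 µM in 0.5% DMSO | Times: 6 h compound exposure at 37 °C after overnight seeding | Signal: Luciferase luminescence | Read-out: % activation vs tunicamycin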
T cruzi inh: blocks replication of Trypanosoma cruzi. T. cruzi beta-gal in NIH3T3, luminescence, 90 h. inhibition, % (no concentration beside the values). 300,000 compounds, 1.4% hits. AID 1885;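 active = mean inhibition across valid replicates above about 55%, limit read from the data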;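 also: signal also drops with host cell toxicity which is not excluded here; higher percent means less beta-gal luminescence so fewer parasites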
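Incubation – ≥90 h infection period, 3 h prior cell attachment · System – NIH/3T3 fibroblasts plus reporter T. cruzi · Doses – compound pinned at 50 nL/well, DMSO · Read-out basis – percent inhibition of parasite-derived β-gal signal · Signal – luminescent β-galactosidase signal after 60 min lysis · Also added – 5000 T. cruzi trypomastigotes/well · Medium – Low-serum DMEM with 2% FBS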
CSC inhib: blocks cancer stem cells; inhibition, % at 7.5 µM; cancer stem cell-like cells viability, luminescence; 300,000 compounds, 1.1% hits; AID 2717; in the data active = inhibition above about 75%; tested in HMLE shEcad cells
Beta apoptosis: blocks beta cell apoptosis. INS-1E cytokine-induced death, ATP luminescence, 48 h; percent of positive-control rescue, neutral wells zero. 300,000 compounds, 0.8% hits. protection from apoptosis, % (concentration not given with the values);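 active = Every replicate reaches about 75%, or at least half do and their mean reaches it too, limit read from the data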;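 also: higher means more ATP so stronger rescue from cytokine killing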
UPR XBP1 act: adaptive UPR (XBP1) activation; CHO-XBP1 luciferase reporter, IRE1-XBP1 UPR activation, luminescence; percent of tunicamycin response, DMSO as zero; activation, % at 20 µM; 330,000 compounds, 0.33% hits;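 active = versus positive control, 20 µM dose yields 30% or more activation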
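assay system = CHO-XBP1 luciferase reporter cells | amount = 1000 cells/well | buffer or medium = F12 plus 10% FBS | compound dosing = single point, 20 µM final compound, 1% DMSO | incubation = 16-18 h cell attachment at 37 °C, then 6 h compound exposure | detection = Steady-Glo luminescence read | controls = tunicamycin 10 µg/mL and vehicle-only wells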
UPR XBP1 confirm: confirmation of adaptive unfolded protein response (XBP1) activators; shares compounds with UPR XBP1 act; CHO-XBP1 IRE1-XBP1 luciferase reporter, luminescence; activation, % at 20 µM; 1,000 compounds, 63% hits;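 active = reporter signal at least 30% of the positive control's activation in two or more of four replicate wells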
Mdm2 MdmX conf: human Mdm2/MdmX binding inhibition, confirmed; shares compounds with Mdm2 MdmX PPI; luminescent assay; inhibition, % at 8 µM; 10,000 compounds, 55% hits; in the data active = inhibition above about 40%
FLuc counter: full-length luciferase inhibition in Mdm2/MdmX counter-screen | shares compounds with Mdm2 MdmX PPI | SaOS-2 full-length luciferase counterscreen, luminescence | inhibition, % at 8 µM | 6,200 compounds, 77% hits | AID 504607;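 active = mean inhibition at 8 µM reaching about 37%, which flags the compound as non-specific, limit read from the data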;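 also: p53-null SaOS-2 cells with luciferase driven by a doxycycline-inducible promoter; compound on cells about two nights before reading with doxycycline added after day one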
Of the large screens only hits and unclear results are named; the others gave an inactive call (follow-up assays come after a bar, where shown). The list is not random: actives were taken first. Their share in the collection is about 5%.

CN(C(=O)Cn1cc(C(F)(F)F)ccc1=O)c1c(N)n(Cc2ccccc2)c(=O)[nH]c1=O	none
CC(C)CN=C(NS(=O)(=O)c1ccccc1)C(Cl)(Cl)Cl	Mdm2 MdmX PPI 87.6, CSC inhib 146.7, UPR XBP1 act 47.1 | UPR XBP1 confirm 59.5 | Mdm2 MdmX conf 81.2 | FLuc counter inactive
COc1cc(/C=C(\C#N)c2nc3ccccc3[nH]2)cc(Br)c1OCc1ccc(F)cc1	Mdm2 MdmX PPI 75.0, UPR XBP1 act 109.8 | UPR XBP1 confirm 128.2 | Mdm2 MdmX conf inactive | FLuc counter 39.2
CN(C)C(=O)CCc1ccc2c3c([nH]c2c1)[C@]1(CCc2ccccc2)[C@@H](C(=O)N2CCCCC2)C[C@H](CC(=O)NCc2ccco2)C(=O)N1CC3	Mdm2 MdmX PPI 97.8, UPR XBP1 act 33.4 (no result: T cruzi inh, CSC inhib, Beta apoptosis) | UPR XBP1 confirm inactive | Mdm2 MdmX conf 74.0 | FLuc counter 51.4
CCCCn1c(N)c(N(CC)C(=O)c2cccc(OC)c2)c(=O)[nH]c1=O	none
CN1Cc2c(N3CCOCC3)nc3sc(C(=O)c4ccc(Br)cc4)c(N)c3c2CC1(C)C	Mdm2 MdmX PPI 90.6, CSC inhib 101.7, UPR XBP1 act 38.1 | UPR XBP1 confirm 63.5 | Mdm2 MdmX conf 61.2 | FLuc counter 84.4
CCOc1ccc(/C=C/C(=O)N(C)CC(=O)Nc2cccc(F)c2)cc1OCC	none
Clc1ccc(-n2c(SCc3nc4ccccc4[nH]3)nnc2-c2ccncc2)cc1	none
Cc1nc(Sc2nnnn2C)c2c3c(sc2n1)CCC3	Mdm2 MdmX PPI 96.7, UPR XBP1 act 37.1 (no result: T cruzi inh) | UPR XBP1 confirm inactive | Mdm2 MdmX conf 92.8 | FLuc counter 62.6
CN1CCN(C(=S)NC(=O)c2ccccc2Br)CC1	none
CN1C(=O)N(CC(=O)N2CCN(c3ccccc3F)CC2)C(=O)C12CCCCC2	none (no result: T cruzi inh)
COCCNC(=O)CCc1c(C)nc2c(c(C)nn2-c2ccc(C)cc2)c1C	none
O=C(Nc1ccc([N+](=O)[O-])cc1)c1nc[nH]c1C(=O)NC1CCCCC1	Mdm2 MdmX PPI 66.6, UPR XBP1 act 165.5 | UPR XBP1 confirm 171.5 | Mdm2 MdmX conf inactive
CN(C)c1cccc(C(=O)NCC(c2ccco2)N(C)C)c1 (stereo not drawn)	none (no result: CSC inhib)
Cc1ccc(-c2cc(C(F)F)n3ncc(C(=O)N4CCc5ccccc54)c3n2)cc1	Mdm2 MdmX PPI 60.8, UPR XBP1 act 47.0 | UPR XBP1 confirm 125.7 | Mdm2 MdmX conf 64.2 | FLuc counter 56.7
Cc1ccc2[nH]c(=O)c(CN(Cc3cccs3)Cc3nnnn3Cc3ccccc3)cc2c1	none | Mdm2 MdmX conf inactive
COc1ccc(Cn2nc(-c3ccccc3)c(N3CCCCC3)cc2=O)cc1	none
CCC(=O)Nc1cccc(C(=O)/C=C/c2ccc(F)cc2)c1	Mdm2 MdmX PPI 89.0, UPR XBP1 act 34.6 | UPR XBP1 confirm 53.3 | Mdm2 MdmX conf 47.9 | FLuc counter 44.8
CCC(C)Sc1nc2c(c(=O)[nH]c(=O)n2C)n1C (stereo not drawn)	none
O=C(CC1C[C@H](C(=O)N2CCCCC2)[C@@]2(CCc3ccccc3)c3[nH]c4ccccc4c3CCN2C1=O)NCCC1=CCCCC1 (stereo partly drawn)	Mdm2 MdmX PPI 79.2, UPR XBP1 act 125.7 (no result: T cruzi inh, CSC inhib) | UPR XBP1 confirm 92.6 | Mdm2 MdmX conf inactive
CNC(=S)N1CCN(C(=O)C2CCCO2)CC1 (stereo not drawn)	none
CCSC1=C(C#N)C2(CCCCC2)C(C#N)=C(N)N1	none
Cc1nn(CC2CC2)c(=O)n1-c1ccc(Cl)cc1	none
CN(c1ccccc1)S(=O)(=O)c1ccc(Cl)c(C(=O)Nc2ccncc2)c1	none (no result: T cruzi inh)
O=C(CNC(=O)c1ccccc1)N/N=C/c1ccccc1Cl	none
COc1cc(NC(=O)c2cccs2)ccc1NC(=O)c1cc2ccccc2o1	Mdm2 MdmX PPI 88.6, UPR XBP1 act 68.7 | UPR XBP1 confirm 37.0 | Mdm2 MdmX conf 52.4 | FLuc counter 116.7
Cn1ncc(N=Cc2c(O)ccc3ccccc23)c1C(=O)Nc1cccc(Cl)c1	Mdm2 MdmX PPI 61.2, UPR XBP1 act 98.7 | UPR XBP1 confirm 80.2 | Mdm2 MdmX conf inactive
CC1=CCC2([N+](=O)[O-])CN(CC(=O)O)CC1([N+](=O)[O-])C2 (stereo not drawn)	none
O=C(c1ccc(Br)cc1)c1cc([N+](=O)[O-])ccc1N1CCCCC1	Mdm2 MdmX PPI 58.1, UPR XBP1 act 31.7 | UPR XBP1 confirm inactive | Mdm2 MdmX conf 51.7 | FLuc counter 95.0
C[C@]12CCC3C(CC[C@H]4CCCC[C@]34C)C1CC[C@@]2(O)CNCCO (stereo partly drawn)	Mdm2 MdmX PPI 98.0, UPR XBP1 act 33.1 | UPR XBP1 confirm inactive | Mdm2 MdmX conf 79.3 | FLuc counter 41.7
CCn1c(/C=C/c2ccc(O)cc2)nc2ccccc2c1=O	none
COc1cc2c(cc1OC)C(CSc1ccccc1C(=O)O)=NC(C)(C)C2	none
Cc1ccc(S(=O)(=O)NN2C(=O)/C(=C/c3cccn3C)SC2=S)cc1	none (no result: Mdm2 MdmX PPI, CHOP UPR activ, T cruzi inh, UPR XBP1 act)
CCCCNc1c(-c2ccc(SC(C)CC)cc2)nc2cnccn12 (stereo not drawn)	Mdm2 MdmX PPI 52.2, CSC inhib 107.2, UPR XBP1 act 56.6 (no result: T cruzi inh) | UPR XBP1 confirm 50.0 | Mdm2 MdmX conf inactive
O=C(CCCCCC(=O)N(CCO)CCO)N(CCO)CCO	none
Cc1nnc(N2CCCC(C(=O)Nc3cc(F)ccc3F)C2)c2nn(-c3ccccc3)c(C)c12 (stereo not drawn)	Mdm2 MdmX PPI 96.0, UPR XBP1 act 41.4 | UPR XBP1 confirm inactive | Mdm2 MdmX conf 49.9 | FLuc counter 73.1
Cc1cc(NC(=O)c2cncc(Br)c2)ccc1NC(=O)c1cc2ccccc2o1	Mdm2 MdmX PPI 74.5, UPR XBP1 act 34.7 | UPR XBP1 confirm 80.8 | Mdm2 MdmX conf 50.7 | FLuc counter inactive
Brc1ccc(C2=Nn3c(nnc3-c3n[nH]c4c3CCC4)SC2)cc1	Mdm2 MdmX PPI 80.2, UPR XBP1 act 36.8 | UPR XBP1 confirm 49.4 | Mdm2 MdmX conf 79.5 | FLuc counter 72.5
